Results taken from ChEMBL document CHEMBL1122837, “Angiotensin converting enzyme inhibitors: N-substituted D-glutamic acid gamma dipeptides” (J Med Chem, 1985).

Columns and labels:
Rattus norvegicus [1] = assay: Percent inhibitory activity against angiotensin I pressor response 2 hr after peroral administration at dose 1 mg/kg; type: functional; settings: route oral
Summary of the method: (§1)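 Normotensive rats were dosed orally. The angiotensin I pressor response was followed, and the maximum percent inhibition 2 h after administration was reported.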

Rattus norvegicus [2] = assay: Percent inhibitory activity against angiotensin I pressor response 15 min after intravenous administration at dose 0.1 mg/kg; type: functional; settings: 0.25 h
Summary of the method: (§2)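 Normotensive rats received the test compound intravenously. The angiotensin I pressor response was measured 15 min after dosing and reported as percent inhibition.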

[3] = target: T1, Angiotensin-converting enzyme (Oryctolagus cuniculus, UniProt P12822); assay: In vitro inhibition of angiotensin I converting enzyme from rabbit lung; type: tissue-based
T1 sequence (P12822 whole entry): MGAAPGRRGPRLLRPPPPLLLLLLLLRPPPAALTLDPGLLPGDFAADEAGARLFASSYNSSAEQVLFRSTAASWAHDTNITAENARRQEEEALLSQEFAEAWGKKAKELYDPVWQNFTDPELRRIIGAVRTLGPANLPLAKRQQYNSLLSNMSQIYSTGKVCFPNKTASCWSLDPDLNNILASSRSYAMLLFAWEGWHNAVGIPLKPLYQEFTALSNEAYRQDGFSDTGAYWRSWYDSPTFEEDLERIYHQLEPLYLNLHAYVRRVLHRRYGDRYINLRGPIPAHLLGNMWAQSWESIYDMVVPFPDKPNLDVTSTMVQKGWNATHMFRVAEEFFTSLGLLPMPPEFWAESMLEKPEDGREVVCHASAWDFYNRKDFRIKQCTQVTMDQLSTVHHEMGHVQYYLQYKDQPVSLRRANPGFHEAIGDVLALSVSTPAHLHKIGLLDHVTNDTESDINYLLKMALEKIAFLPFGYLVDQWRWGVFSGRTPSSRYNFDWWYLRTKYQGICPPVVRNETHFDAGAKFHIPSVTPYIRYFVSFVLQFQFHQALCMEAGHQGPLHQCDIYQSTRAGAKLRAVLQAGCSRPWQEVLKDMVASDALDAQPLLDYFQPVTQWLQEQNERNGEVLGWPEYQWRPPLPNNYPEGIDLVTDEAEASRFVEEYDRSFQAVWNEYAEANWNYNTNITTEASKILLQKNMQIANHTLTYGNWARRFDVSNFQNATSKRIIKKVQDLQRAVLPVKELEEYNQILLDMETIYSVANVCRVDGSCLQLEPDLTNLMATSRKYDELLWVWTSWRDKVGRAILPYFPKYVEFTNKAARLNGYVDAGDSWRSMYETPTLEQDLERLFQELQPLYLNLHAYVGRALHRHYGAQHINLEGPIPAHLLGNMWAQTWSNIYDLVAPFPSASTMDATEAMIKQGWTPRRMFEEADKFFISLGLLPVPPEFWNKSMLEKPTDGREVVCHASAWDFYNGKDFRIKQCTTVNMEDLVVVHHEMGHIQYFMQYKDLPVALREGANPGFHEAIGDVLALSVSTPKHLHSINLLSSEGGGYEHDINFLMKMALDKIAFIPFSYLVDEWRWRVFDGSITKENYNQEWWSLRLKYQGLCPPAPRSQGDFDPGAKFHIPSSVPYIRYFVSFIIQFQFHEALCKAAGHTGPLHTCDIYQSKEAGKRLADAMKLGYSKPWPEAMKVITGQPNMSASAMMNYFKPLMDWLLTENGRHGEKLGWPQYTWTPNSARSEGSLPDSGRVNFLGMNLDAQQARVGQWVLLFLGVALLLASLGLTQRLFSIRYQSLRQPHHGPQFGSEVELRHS

Rattus norvegicus [4] = assay: Percent inhibitory activity against angiotensin I pressor response 2 hr after peroral administration at dose 10 mg/kg; type: functional; settings: route oral; summary of the method: as §1
Rattus norvegicus [5] = assay: Percent inhibitory activity against angiotensin I pressor response 15 min after intravenous administration at dose 1 mg/kg; type: functional; settings: 0.25 h; summary of the method: as §2

SMILES	IC50 [3] [nM]	further results
O=C(N[C@@H](CCC(=O)N1c2ccccc2CC1C(=O)O)C(=O)O)OCc1ccccc1 (some centres undefined)	500	
O=C(N[C@H](CCC(=O)N1c2ccccc2C[C@H]1C(=O)OCc1cccnc1)C(=O)O)OCc1ccccc1	350	inhibition in vivo at 10 mg/kg (Rattus norvegicus [4]): 15%; inhibition in vivo at 1 mg/kg (Rattus norvegicus [5]): 70%
O=C(N[C@H](CCC(=O)N1c2ccccc2C[C@H]1C(=O)O)C(=O)O)c1cccnc1	24	inhibition in vivo at 1 mg/kg (Rattus norvegicus [1]): 0%; inhibition in vivo at 0.1 mg/kg (Rattus norvegicus [2]): 79%
O=C(O)CN(C(=O)CC[C@@H](NC(=O)OCc1ccccc1)C(=O)O)C1CCCC1	40	
O=C(O)[C@@H](CCC(=O)N1c2ccccc2C[C@H]1C(=O)O)NS(=O)(=O)Cc1ccccc1	29	
CN(C)CCCOC(=O)[C@@H]1Cc2ccccc2N1C(=O)CC[C@@H](NC(=O)OCc1ccccc1)C(=O)O	37	
O=C(O)[C@@H](CCC(=O)N1c2ccccc2C[C@H]1C(=O)O)N(Cc1ccccc1)C(=O)OCc1ccccc1	10000	
CC(=O)N[C@H](CCC(=O)N1c2ccccc2C[C@H]1C(=O)O)C(=O)O	95	
O=C(N[C@H](CCC(=O)N1[C@H](C(=O)O)C[C@@H]2CCCC[C@@H]21)C(=O)O)OCc1ccccc1	2.7	
CN(C)CCOC(=O)[C@@H]1Cc2ccccc2N1C(=O)CC[C@@H](NC(=O)OCc1ccccc1)C(=O)O	7	
Cc1ccc(S(=O)(=O)N[C@H](CCC(=O)N2c3ccccc3C[C@H]2C(=O)O)C(=O)O)cc1	20	
O=C(N[C@H](CCC(=O)N1C[C@H]2CCCC[C@H]2C[C@H]1C(=O)O)C(=O)O)OCc1ccccc1	17	
O=C(N[C@H](CCC(=O)N1c2ccccc2CCC1C(=O)O)C(=O)O)OCc1ccccc1 (some centres undefined)	88	
O=C(N[C@H](CCC(=O)N1c2ccccc2C[C@H]1C(=O)O)C(=O)O)c1ccccn1	57	
N[C@H](CCC(=O)N1c2ccccc2C[C@H]1C(=O)O)C(=O)O	10000	
NCCCCC(N)C(=O)N[C@H](CCC(=O)N1c2ccccc2C[C@H]1C(=O)O)C(=O)O (some centres undefined)	188	
O=C(CCc1ccccc1)N[C@H](CCC(=O)N1c2ccccc2C[C@H]1C(=O)O)C(=O)O	40	inhibition in vivo at 1 mg/kg (Rattus norvegicus [5]): 76%

More lines, in order of falling IC50 [3], values ahead:

IC50 [3] [nM]	SMILES	further results
4700	CCOC(=O)[C@@H]1Cc2ccccc2N1C(=O)CC[C@@H](NC(=O)OCc1ccccc1)C(=O)O	
2200	CCOC(=O)[C@@H](CCC(=O)N1c2ccccc2C[C@H]1C(=O)O)NC(=O)c1cccnc1	inhibition in vivo at 10 mg/kg (Rattus norvegicus [4]): 30%; inhibition in vivo at 1 mg/kg (Rattus norvegicus [5]): 100%
300	O=C(O)[C@@H](CCC(=O)N1c2ccccc2C[C@H]1C(=O)O)NCc1ccccc1	
160	NC(=O)[C@@H]1Cc2ccccc2N1C(=O)CC[C@@H](NC(=O)OCc1ccccc1)C(=O)O	
61	O=C(NCCCCC(NC(=O)OCc1ccccc1)C(=O)N[C@H](CCC(=O)N1c2ccccc2C[C@H]1C(=O)O)C(=O)O)OCc1ccccc1 (some centres undefined)	
52	O=C1OCN(C(=O)OCc2ccccc2)[C@@H]1CCC(=O)N1c2ccccc2C[C@H]1C(=O)O	
50	O=C(N[C@H](CCC(=O)N1CCC[C@H]1C(=O)O)C(=O)O)OCc1ccccc1	
44	O=C(Nc1ccccc1)N[C@H](CCC(=O)N1c2ccccc2C[C@H]1C(=O)O)C(=O)O	
28	O=C(N[C@H](CCC(=O)N1c2ccccc2C[C@H]1C(=O)O)C(=O)O)c1ccccc1	inhibition in vivo at 0.1 mg/kg (Rattus norvegicus [2]): 55%
21	COc1ccc(N(CC(=O)O)C(=O)CC[C@@H](NC(=O)OCc2ccccc2)C(=O)O)cc1OC	
14	O=C(N[C@H](CCC(=O)N1Cc2ccccc2C[C@H]1C(=O)O)C(=O)O)OCc1ccccc1	
7	O=C(NC(CCC(=O)N1c2ccccc2C[C@@H]1C(=O)O)C(=O)O)OCc1ccccc1 (some centres undefined)	inhibition in vivo at 1 mg/kg (Rattus norvegicus [1]): 0%; inhibition in vivo at 0.1 mg/kg (Rattus norvegicus [2]): 70%
